Experiment: Toxicity liver stage against HepG2, at 10uM
Assay type: cell-based
Design: test concentration 10 uM, cell line HepG2-A16-CD81EGFP
Conditions: human, HepG2-A16-CD81EGFP cells; read-out: INHIBITION
Summary of the method: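 Uninfected HepG2-A16-CD81EGFP cells, 3 × 10^3 per well, 1536-well, plated on prespotted compound at 10 μM final, parasite-free screening media added to match infected plates; puromycin 10 μM positive, DMSO 0.5% negative; run in parallel with 48 h PbLuc assay at 37 °C, 5% CO2; viability by CellTiter-Glo luminescence, normalized to controls.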

In order of rising cytotoxicity at 10 µM:
1. COCC1CC2(CCN(c3ccccn3)CC2)CN1C(C)C (stereo unspecified)  -110%
2. CCOCC1CN(CC2CC2)Cc2nn(C)cc21 (stereo unspecified)  -76%
3. Cn1ccnc1SCCNc1ccnc(C(F)(F)F)n1  -50.4%
4. Cc1noc(C)c1CC(=O)NCC(C(C)C)N1CCOCC1 (stereo unspecified)  -42.7%
5. COc1ccc(CCCNCc2c(C)nn(C)c2N(C)C)cc1OC  -19.2%
6. CNc1cccc(C2CCCN(C(=O)c3cccnc3)C2)n1 (stereo unspecified)  -16.6%
7. Fc1ccc(N2CCOC(Cc3cccnc3)C2)cc1 (stereo unspecified)  -16.3%
8. Cc1ccc2c(c1)c(CNC(=O)C1CCN(C(C)C)CC1)nn2C  -14.8%
9. CC(C)c1cc(NC(=O)c2ccc(NC3CC3)nc2)[nH]n1  -8.9%
10. Cc1cc(C)n(CC2CCCN2CC(=O)N(C)C)n1 (stereo unspecified)  -7.86%
11. Cc1nc(CN2CCCC(N(C)CC3CCCC3)C2)no1 (stereo unspecified)  -7.3%
12. CC(c1cccs1)N(C)Cc1cnc(-c2ccccn2)nc1 (stereo unspecified)  -6.3%
13. CSCC(=O)Nc1cccc(Oc2ccccn2)c1  -6.1%
14. OC1(CN2CCCC2)COCCN(c2cc(C(F)(F)F)ccn2)C1 (stereo unspecified)  -5.34%
15. O=C(CSC1CCCC1)N1CCN(C(=O)C2CC2c2ccccc2)CC1 (stereo unspecified)  -4.74%
16. COC(C(=O)NC1CCN(S(C)(=O)=O)CC1)c1ccccc1 (stereo unspecified)  -4.68%
17. OCCN1CCc2[nH]nc(C(c3ccccc3)c3ccccc3)c2C1  -2.98%
18. Nc1cccnc1N1CCN(c2ccccc2)CC1  -2.95%
19. CN(C)C(=O)CO[C@H]1CN(Cc2cccc(F)c2)[C@@H]2CCCO[C@H]12  -2.76%
20. CCn1cc(NC(=O)NCC(c2cccs2)N(C)C)cn1 (stereo unspecified)  -2.66%
21. Cc1nccc(-c2ccccc2)c1C(=O)N1CCC2(CC(=O)NC2=O)C1 (stereo unspecified)  -2.12%
22. COc1c(C2CCCN2Cc2csc(C(C)C)n2)c(C)nn1C (stereo unspecified)  -1.53%
23. O=C(CC1CC1)N[C@@H]1CN(Cc2cccnc2)C[C@@H]2CCCO[C@@H]21  -0.995%
24. CCOc1ccc(C(=O)N(C)Cc2nccn2CC(F)(F)F)cc1  -0.296%
25. COC(=O)N1CCN(Cc2ccccc2Cl)CC1  -0.227%
26. O=C(c1cnc(NCC2CCCO2)c(Cl)c1)N1CCOCC1 (stereo unspecified)  0.0875%
27. CCC(CC)C(=O)NCc1c(C)nn(C)c1N1CCCN(C)CC1  0.295%
28. CN(C)c1cc(CNC(=O)Nc2nccs2)ccn1  2.3%
29. COc1cccc(S(=O)(=O)CCN2CCCCC2)c1  2.37%
30. COc1ccc(C)cc1CCNS(C)(=O)=O  2.39%
31. Nc1nnc(Cn2nnc(-c3ccccc3F)n2)s1  3.09%
32. COCC1CN(C(=O)Nc2cc(-n3cccc3)ccc2F)CCO1 (stereo unspecified)  3.61%
33. CN1[C@@H](C(=O)NCC2CC2)C[C@@H]2CN(Cc3ccoc3)C[C@@H]21  3.88%
34. CCN1Cc2ccccc2CC2(CCN(CC3CCC3)CC2)C1=O  4.15%
35. Cc1ccc(C(=O)N2[C@@H]3CC[C@H]2CC(=O)N(C)C3)c(=O)[nH]1  4.23%
36. O=C(c1n[nH]c2c1CN(C1CCOC1)CC2)N1CCOCC1 (stereo unspecified)  4.88%
37. CCCS(=O)(=O)N1CCCC(CCC(=O)N(C)CCc2ccccn2)C1 (stereo unspecified)  5.02%
38. Cc1cc(C(=O)NCC2CCCC2)c(C)n1-c1cccnc1  5.69%
39. CC(C)CN1C[C@@H]2CN(C(=O)[C@H]3CCCO3)C[C@@H]2C1=O  6.03%
40. CC(C)N(C)C(=O)C1CCN(Cc2cc3c(cc2O)CCC3)CC1  6.15%
41. COc1cccc(CC(=O)N2CCc3ncnc(NC(C)C)c3CC2)c1  6.56%
42. COc1ccc(-c2c(C)nn3c(=N)c(C#N)n[nH]c23)cc1OC  8.29%
43. COCCN1CCN(CC(=O)NC2(C#N)CCCC2)CC1C (stereo unspecified)  10.7%
44. COCC(O)CNC(=O)c1coc(COc2ccc3sc(C)nc3c2)n1 (stereo unspecified)  10.8%
45. Cc1ccc2nc(CN3CCN(C4CCCCC4)C(=O)C3)cc(O)c2c1  12.9%
46. Cc1noc(NC(=O)c2ccc(Br)cc2)n1  32.9%

— ChEMBL document CHEMBL4513216, “Probing the Open Global Health Chemical Diversity Library for Multistage-Active Starting Points for Next-Generation Antimalarials” (ACS Infect Dis, 2020)
